Series [1] relates to Human immunodeficiency virus 2. In words: Antiviral activity against HIV2 ROD infected in human MT4 cells assessed as inhibition of virus-induced cytopathicity incubated for 4 days by MTT method. In kind it is functional, organism-based. The settings on record: Human immunodeficiency virus 2, ISOLATE ROD, MT4, 96 h. An outline of the steps:
(§1)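 Virus stocks titrated in MT-4 cells as CCID50. MT-4 cells at 1 × 10^5 cells/mL infected at MOI 0.02 (HIV-1 IIIB or HIV-2 ROD), then plated immediately over serial compound dilutions (DMSO stocks, 50 mM or higher). After 4 days at 37 °C, viable cells counted by MTT. EC50 from means of at least three separate experiments.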
For orientation: Cytopathic effects are the visible damage that an infection or toxin causes in cultured cells.

Series [2] can be described thus: Selectivity index, ratio of CC50 for human MT4 cells to EC50 for HIV1 3B infected in human MT4 cells. It counts as toxicity, cell-based. The settings on record: HIV1 3B infected MT4 cells, read-out: Ratio CC50/EC50. In a few lines: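 SI calculated as CC50 in uninfected MT-4 cells divided by EC50 against WT HIV-1 IIIB. Both come from the 4-day MTT assays at 37 °C; infection was at MOI 0.02 with cells at 1 × 10^5 cells/mL.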

Series [3] is described as follows: Cytotoxicity against human MT4 cells assessed as reduction in cell viability incubated for 4 days MTT method. It counts as cell-based. An outline of the steps: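 Uninfected MT-4 cells at 1 × 10^5 cells/mL exposed to serial compound dilutions (DMSO stocks, 50 mM or higher) in parallel with the antiviral test. Viability read by MTT after 4 days at 37 °C. CC50 is the concentration lowering viability by 50%. Values are means of at least three experiments.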
A general note: Formazan colour is commonly taken as a measure of viable cells.

Series [4] relates to Human immunodeficiency virus 1. As to the kind of experiment: Antiviral activity against HIV1 RES056 expressing reverse transcriptase K103N + Y181C mutant infected in human MT4 cells assessed as inhibition of virus-induced cytopathicity incubated for 4 days by MTT method. The settings on record: Human immunodeficiency virus 1, RES056, MT4, 96 h. In kind it is functional, organism-based. An outline of the steps:
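Serial compound dilutions in MT-4 cells (1 × 10^5 cells/mL) infected at MOI 0.02 with K103N+Y181C double-mutant HIV-1. Cells added to compound right after infection and incubated 4 days at 37 °C. Viable cells counted by MTT and EC50 derived. Cytotoxicity run in parallel on uninfected cells. Values are the mean of at least three experiments.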

Series [5] relates to Human immunodeficiency virus 1. As to the kind of experiment: Antiviral activity against HIV1 3B infected in human MT4 cells assessed as inhibition of virus-induced cytopathicity incubated for 4 days by MTT method. In kind it is functional, organism-based. The following applies: Human immunodeficiency virus 1, 3B, MT4, 96 h. An outline of the steps: as §1
In series [6] the test system is Human immunodeficiency virus 1. In words: Antiviral activity against HIV1 3B infected in human MT4 cells […] at 0.19 uM added 3 to 5 hrs post infection and measured 31 hrs post infection by p24 enzyme-linked immunosorbent assay. In kind it is functional, organism-based. In a few lines: (§2)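 MT-4 cells infected with WT HIV-1 at m.o.i. 0.5; after 1 h adsorption, seeded at 45,000 cells/well, 37°C. Compounds added at 0, 1, 2, 3, 4, 5, 6, 7, 8, 9, 24 or 25 h post-infection. Reference agents at fixed levels (ETV 0.19 µM); hybrids at 100-fold their MT-4/MTT EC50. Virus production measured by p24 ELISA at 31 h post-infection.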

Series [7] has as its target Human immunodeficiency virus type 1 reverse transcriptase (Human immunodeficiency virus 1, UniProt Q72547). In words: Inhibition of HIV1 recombinant wild type reverse transcriptase p66/p51 assessed as reduction in biotin deoxyuridine triphosphate (biotin-dUTP) incorporation using poly(rA)/oligo (dT)16 template and primer by spectrofluorometry.
Series [8] deals with Human immunodeficiency virus 1. As to the kind of experiment: Antiviral activity against HIV1 3B infected in human MT4 cells […] at 100 fold antiviral EC50 level added 3 to 5 hrs post infection and measured 31 hrs post infection by p24 enzyme-linked immunosorbent assay. It counts as functional, organism-based. An outline of the steps: as §2

Series [9] relates to Human immunodeficiency virus 1. In words: Antiviral activity against HIV1 3B infected in human MT4 cells […] added 3 to 5 hrs post infection and measured 31 hrs post infection by p24 enzyme-linked immunosorbent assay. It counts as functional, organism-based. An outline of the steps: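 MT-4 cells infected with WT HIV-1 at m.o.i. 0.5 and allowed 1 h adsorption, then seeded at 45,000 cells/well at 37 °C. Compound added at set times from 0 to 25 h post-infection. Virus production read by p24 ELISA at 31 h post-infection.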

The source of these data is ChEMBL document CHEMBL3593166, “Hybrid chemistry. Part 4: Discovery of etravirine-VRX-480773 hybrids as potent HIV-1 non-nucleoside reverse transcriptase inhibitors” (Bioorg Med Chem, 2015).

The source made the active and inactive calls. No cut-off for these calls is given here. Some results are limits rather than exact numbers.

Regarding `Cc1cc(C#N)cc(C)c1Oc1ccnc(SCC(=O)Nc2ccc(C#N)cc2F)n1`, the EC50 is above 288 µM in series [1], above 288 µM in [4] and 6 µM in series [5]. The selectivity ratio in [2] was above 48. For the same compound, the CC50 at 96 h in series [3] was above 288 µM.

As to `Cc1cc(C#N)cc(C)c1Oc1ccnc(SCC(=O)Nc2cccc(Cl)c2)n1`, the EC50 in series [1] is above 294 µM; in [4], above 294 µM; in series [5] it was 8 µM. For the same compound, in [2], the selectivity ratio was above 37. Moreover, the 50% cytotoxic concentration (CC50) at 96 h in series [3] is above 294 µM.

For `Cc1cc(C#N)cc(C)c1Oc1ccnc(SCC(=O)Nc2ccc(Cl)cc2)n1`, the EC50 in series [1] is above 294 µM; in series [4], above 294 µM; in series [5], 3.9 µM. Besides, the selectivity ratio in series [2] was above 75. Further, the cytotoxic concentration (CC50) at 96 h in series [3] was above 294 µM.

As for `CC(C)Nc1cccnc1N1CCN(C(=O)c2cc3cc(NS(C)(=O)=O)ccc3[nH]2)CC1` [DELAVIRDINE], the selectivity ratio in series [2] was above 67. Also, the CC50 at 96 h in series [3] was above 44 µM. Also, the EC50 in [4] is above 44 µM.

With `Cc1cc(C#N)cc(C)c1Oc1ccnc(SCC(=O)Nc2ccc(Cl)cc2Cl)n1`, the EC50 in series [1] was above 272 µM; in series [4], above 272 µM; in [5] it was 1.2 µM. The selectivity ratio in [2] was above 227. Also, the CC50 at 96 h in series [3] is above 272 µM.

As to `Cc1ccccc1NC(=O)CSc1nccc(Oc2c(C)cc(C#N)cc2C)n1`, the EC50 is above 309 µM in series [1], above 309 µM in series [4] and 5.9 µM in [5]. Besides, the selectivity ratio in series [2] is above 52. Also, the CC50 at 96 h in series [3] was above 309 µM.

On to `COc1ccc(NC(=O)CSc2nccc(Oc3c(C)cc(C#N)cc3C)n2)cc1`, for which the EC50 is above 69 µM in series [1], above 69 µM in [4] and 7.3 µM in series [5]. In [2], the selectivity ratio was at least 9. Also, the CC50 at 96 h in series [3] is at least 69 µM.

For the compound `Cc1cc(C#N)cc(C)c1Oc1ccnc(SCC(=O)Nc2ccc(C#N)cc2)n1`, the EC50 in [1] is above 301 µM; in series [4], above 301 µM; in [5], 4.3 µM. Also, the selectivity ratio in series [2] is above 70. Moreover, the CC50 at 96 h in series [3] was above 301 µM.

In the case of `Cc1cc(C#N)cc(C)c1Oc1ccnc(SCC(=O)Nc2ccc([N+](=O)[O-])cc2)n1`, the results for the EC50 in series [1], in series [4] and in series [5] were above 287 µM, above 287 µM and 1.4 µM, respectively. Moreover, the selectivity ratio in [2] was above 205. Moreover, in series [3], the 50% cytotoxic concentration (CC50) at 96 h was above 287 µM.

On to `Cc1cc(C#N)cc(C)c1Oc1ccnc(SCC(=O)Nc2ccc(F)cc2)n1`, for which the EC50 in series [1] is above 306 µM; in [4], above 306 µM; in series [5], 8 µM. Besides, the selectivity ratio in series [2] is above 38. Also, the CC50 at 96 h in series [3] was above 306 µM.

Turning to `Cc1cc(C#N)cc(C)c1Oc1nc(Nc2ccc(C#N)cc2)nc(N)c1Br` [ETRAVIRINE], the inhibition result in series [6] is “Active”. Moreover, the selectivity ratio in series [2] is above 1120. Also, in series [3], the 50% cytotoxic concentration (CC50) at 96 h was above 4.6 µM.

For `Cc1cc(C#N)cc(C)c1Oc1ccnc(SCC(=O)Nc2ccccc2Cl)n1`, the EC50 is above 294 µM in series [1], at least 10.9 µM in series [4] and 0.24 µM in [5]. Moreover, in series [7], the IC50 is 0.473 µM. Also, the selectivity ratio in series [2] is above 1220. For the same compound, the CC50 at 96 h in series [3] is above 294 µM. For the same compound, the inhibition entry in series [8] was “Active”.

For `Cc1cc(C#N)cc(C)c1Oc1ccnc(SCC(=O)Nc2cccc([N+](=O)[O-])c2)n1`, the EC50 in series [1] was above 287 µM; in series [4], above 287 µM; in [5], 41 µM. In addition, the selectivity ratio in series [2] is above 7. For the same compound, the cytotoxic concentration (CC50) at 96 h in series [3] was above 287 µM.

For the compound `Cc1cc(C#N)cc(C)c1Oc1ccnc(SCC(=O)Nc2ccccc2[N+](=O)[O-])n1`, the EC50 in [1] is above 287 µM; in series [4] it was above 287 µM; in series [5], 0.34 µM. Also, the IC50 in [7] amounted to 1.17 µM. In addition, the selectivity ratio in [2] is above 844. The CC50 at 96 h in series [3] was above 287 µM. The inhibition entry in series [8] was “Active”.

For the compound `Cc1cc(C#N)cc(C)c1Oc1ccnc(SCC(=O)Nc2ccc(Br)cc2)n1`, the concentration for a half-maximal effect (EC50) in series [1] was above 24 µM; in series [4], above 24 µM; in series [5] it was 1.4 µM. In addition, the selectivity ratio in [2] worked out at 17. Also, the CC50 at 96 h in series [3] was found to be 24 µM.

As for `Cc1cc(C#N)cc(C)c1Oc1ccnc(SCC(=O)Nc2ccc(S(N)(=O)=O)cc2)n1`, the half-maximal effective concentration (EC50) in series [1] was above 266 µM; in series [4] it was above 266 µM; in series [5] it was 7.9 µM. Also, the selectivity ratio in [2] was above 34. Besides, in [3], the CC50 at 96 h was above 266 µM.

Turning to `Cc1cc(S(N)(=O)=O)ccc1NC(=O)CSc1nccc(Oc2c(C)cc(C#N)cc2C)n1`, the EC50 in series [1] was above 46 µM; in series [4], above 46 µM; in series [5], 0.81 µM. Further, in [7], the concentration for half-maximal inhibition (IC50) was 2.77 µM. For the same compound, in series [2], the selectivity ratio turned out to be 57. Further, in series [3], the CC50 at 96 h is 46 µM. Moreover, the inhibition result in series [8] was “Active”.

As to `Cc1cc(C#N)cc(C)c1Oc1ccnc(SCC(=O)Nc2cc(Cl)cc(Cl)c2)n1`, the EC50 in series [1] is above 41 µM; in series [4], above 41 µM; in series [5], 10.8 µM. In addition, the selectivity ratio in series [2] is above 3.7. The CC50 at 96 h in [3] is at least 41 µM.

Regarding `Cc1cc(C#N)cc(C)c1Oc1ccnc(SCC(=O)Nc2cccc(F)c2)n1`, the EC50 in [1] is above 306 µM; in series [4] it was above 306 µM; in series [5] it was 8.1 µM. The selectivity ratio in series [2] was above 38. The CC50 at 96 h in [3] is above 306 µM.

As for `Cc1ccc(NC(=O)CSc2nccc(Oc3c(C)cc(C#N)cc3C)n2)cc1`, the EC50 in series [1] was above 309 µM; in [4], above 309 µM; in [5], 5.1 µM. Also, the selectivity ratio in series [2] is above 61. Moreover, the CC50 at 96 h in series [3] is above 309 µM.

For the compound `NS(=O)(=O)c1ccc(NC(=O)CSc2nnc(Br)n2-c2ccc(C3CC3)c3ccccc23)c(Cl)c1`, the selectivity ratio in series [2] was 41600. In addition, in [3], the CC50 at 96 h was 5.82 µM. Further, the EC50 in series [4] came to 0.00023 µM; in series [5], 0.00014 µM.

On to `Cc1cc(C#N)cc(C)c1Oc1ccnc(SCC(=O)Nc2ccccc2)n1`, for which the EC50 in series [1], in [4] and in series [5] was above 320 µM throughout. In addition, the CC50 at 96 h in series [3] is above 320 µM.

In the case of `Cc1ccnc2c1NC(=O)c1cccnc1N2C1CC1`, in series [9], the inhibition result was “Active”.

On to `Cc1cc(C#N)cc(C)c1Oc1ccnc(SCC(=O)Nc2ccc(Cl)c(Cl)c2)n1`, for which the figures for the EC50 in [1], in series [4] and in series [5] were above 89 µM, above 89 µM and 5.3 µM, respectively. Besides, in [2], the selectivity ratio amounted to 17. In series [3], the CC50 at 96 h turned out to be 89 µM.

On to `Cc1cc(C#N)cc(C)c1Oc1ccnc(SCC(=O)Nc2ccc(O)cc2)n1`, for which the values for the 50% effective concentration (EC50) in [1], in [4] and in series [5] were above 71 µM, above 71 µM and 8.3 µM, respectively. For the same compound, the selectivity ratio in series [2] came out at 9. In addition, the CC50 at 96 h in [3] amounted to 71 µM.

What is called EC50 is the midpoint of the concentration-response curve. A word on the CC50: it is the concentration giving 50% cytotoxicity. For orientation: IC50 means the concentration that inhibits the measured activity by half.
